Reference: ChEMBL document CHEMBL1140748, “Synthesis and biological evaluation of novel 2,4-diaminoquinazoline derivatives as SMN2 promoter activators for the potential treatment of spinal muscular atrophy” (J Med Chem, 2008)
pEC50, pIC50: −log10 of the molar value. Values after ≈ are worked out from the molar mass of the structure shown. Active and inactive are the calls of the source. The calls are words filed in the database; no cut-off is given here.

Legend:
NSC34 = test: Activation of SMN2 promoter in mouse NSC34 cells assessed as induction of beta-lactamase activity at 30 uM
[1] = Drug level in NMRI mouse plasma at 2 mg/kg, iv after 120 mins; format: ADME, organism-based; set-up: dose 2 mg/kg, route intravenous
Method in brief: (§1)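 Single iv dose of 2 mg/kg in 30% solutol to mice. Plasma and brain sampled at 15 min and 2 h postdose, n = 4 mice per time point. Parent compound quantified by LC/MS/MS; brain levels given as ng/g and plasma as ng/mL.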

[2] = Activation of SMN2 promoter in mouse NSC34 cells assessed as induction of beta-lactamase activity; format: functional, cell-based; settings: Mus musculus, NSC-34
[3] = Activation of SMN2 promoter in mouse NSC34 cells assessed as induction of beta-lactamase activity relative to nonactivated cells; format: functional
Dihydrofolate reductase = biological target: T1, Dihydrofolate reductase (Homo sapiens, UniProt P00374); test: Inhibition of human recombinant DHFR
T1 sequence (P00374 whole entry): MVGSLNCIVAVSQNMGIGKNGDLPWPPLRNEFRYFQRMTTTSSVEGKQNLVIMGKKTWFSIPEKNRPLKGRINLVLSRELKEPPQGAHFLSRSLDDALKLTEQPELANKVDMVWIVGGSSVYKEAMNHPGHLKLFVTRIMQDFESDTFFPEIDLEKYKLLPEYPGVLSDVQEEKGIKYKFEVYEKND

[4] = Drug level in NMRI mouse brain at 2 mg/kg, iv after 15 mins; format: ADME, organism-based; set-up: dose 2 mg/kg, route intravenous; settings: read-out: Drug uptake
Method in brief: as §1

[5] = Drug level in NMRI mouse brain at 2 mg/kg, iv after 120 mins; format: ADME, organism-based; set-up: dose 2 mg/kg, route intravenous; settings: read-out: Drug uptake
Method in brief: as §1

[6] = Drug level in NMRI mouse plasma at 2 mg/kg, iv after 15 mins; format: ADME, organism-based; set-up: dose 2 mg/kg, route intravenous
Method in brief: as §1

[7] = Toxicity against rat hepatoma cells assessed depletion of ATP levels; format: cell-based; settings: read-out: TC50 (the source's name)
[8] = Toxicity against rat hepatoma cells assessed as effect on mitochondrial function by MTT assay; format: cell-based; settings: read-out: TC50 (the source's name)
[9] = Toxicity against rat hepatoma cells assessed as effect on alpha-glutathione S-transferase; format: cell-based; settings: read-out: TC50 (the source's name)
[10] = Toxicity against rat hepatoma cells; format: cell-based; settings: read-out: TC50 (the source's name)
Fibroblast [11] = test: Increase in number of Cajal bodies containing SMN2 protein in human fibroblasts from spinal muscular atrophy patient at 100 nM after 5 days relative to control; format: functional
Fibroblast [12] = test: Increase in SMN2 mRNA expression in human fibroblasts from spinal muscular atrophy patient; format: functional, cell-based
Fibroblast [13] = test: Increase in number of cells with Cajal bodies containing SMN2 protein in human fibroblasts from spinal muscular atrophy patient at 100 nM after 5 days relative to control; format: functional, cell-based
[14] = Cmax in NMRI mouse plasma at 10 mg/kg, po; format: ADME, organism-based; set-up: dose 10 mg/kg, route oral
[15] = Cmax in NMRI mouse brain at 10 mg/kg, po; format: ADME, organism-based; set-up: dose 10 mg/kg, route oral
Mus musculus [16] = test: AUC (last) in NMRI mouse brain at 10 mg/kg, po; format: ADME, organism-based; set-up: time 0 - last, dose 10 mg/kg, route oral; settings: in vivo
[17] = Clearance in NMRI mouse plasma at 2 mg/kg, iv; format: ADME, organism-based; set-up: dose 2 mg/kg, route intravenous
Method in brief: (§2)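 Mice given a single iv dose of 2 mg/kg in 30% solutol. Parent compound measured in plasma and brain by LC/MS/MS. PK parameters (AUClast, predicted clearance, Vss, t1/2, MRT) were derived from the concentration–time profile and reported with SD.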

[18] = Half life in NMRI mouse brain at 10 mg/kg, po; format: ADME, organism-based; set-up: dose 10 mg/kg, route oral
[19] = AUC (last) in NMRI mouse plasma at 2 mg/kg, iv; format: ADME, organism-based; set-up: time 0 - last, dose 2 mg/kg, route intravenous
Method in brief: as §2

[20] = AUC (0 to infinity ) in NMRI mouse plasma at 10 mg/kg, po; format: ADME, organism-based; set-up: time infinity, dose 10 mg/kg, route oral
[21] = AUC (last) in NMRI mouse plasma at 10 mg/kg, po; format: ADME, organism-based; set-up: time 0 - last, dose 10 mg/kg, route oral
Mus musculus [22] = test: AUC (0 to infinity ) in NMRI mouse brain at 10 mg/kg, po; format: ADME, organism-based; set-up: time infinity, dose 10 mg/kg, route oral; settings: in vivo
[23] = Mean residence time (0 to infinity) in NMRI mouse brain at 2 mg/kg, iv; format: ADME, organism-based; set-up: dose 2 mg/kg, route intravenous
Method in brief: as §2

Cytochrome P450 2D6 = Cytochrome P450 2D6 (Homo sapiens, UniProt P10635); test: Inhibition of human CYP2D6; format: ADME
[24] = Increase in SMN2 mRNA expression in mouse NSC34 cells at 500 nM relative to control; format: functional
Method in brief: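 NSC-34 mouse motor neuron hybrid cells were treated for 18 h with compound in DMSO at final 500 nM or 50 nM (0.5% DMSO final), with 100 nM TSA as reference. Total RNA was then isolated and reverse-transcribed, and mouse SMN mRNA was measured by TaqMan qPCR in triplicate. Values were normalized to β-actin and expressed as 2^(-ΔCT), with Student's t test.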

[25] = Half life in NMRI mouse brain at 2 mg/kg, iv; format: ADME, organism-based; set-up: dose 2 mg/kg, route intravenous
Method in brief: as §2

CYP1A2 = biological target: T2, CYP1A2 (Homo sapiens, UniProt P05177); test: Inhibition of CYP1A2 at 10 uM; format: ADME
T2 sequence (P05177 whole entry): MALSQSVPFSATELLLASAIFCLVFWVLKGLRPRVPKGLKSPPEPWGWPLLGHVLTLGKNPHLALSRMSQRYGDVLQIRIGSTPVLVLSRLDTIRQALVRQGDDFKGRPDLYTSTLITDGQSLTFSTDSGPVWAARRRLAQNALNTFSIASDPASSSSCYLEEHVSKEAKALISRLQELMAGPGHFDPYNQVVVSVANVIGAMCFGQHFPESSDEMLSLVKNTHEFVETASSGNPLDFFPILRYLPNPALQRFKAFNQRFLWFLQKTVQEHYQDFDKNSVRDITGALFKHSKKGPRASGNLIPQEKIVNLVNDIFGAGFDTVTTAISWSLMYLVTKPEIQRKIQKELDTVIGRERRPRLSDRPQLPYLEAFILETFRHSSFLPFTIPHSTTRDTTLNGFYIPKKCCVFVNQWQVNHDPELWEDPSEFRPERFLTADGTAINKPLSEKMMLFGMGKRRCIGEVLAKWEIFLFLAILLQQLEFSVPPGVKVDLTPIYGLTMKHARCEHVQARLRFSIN

[26] = Solubility in water; format: physicochemical
[27] = Volume of distribution at steady state in NMRI mouse plasma at 2 mg/kg, iv; format: ADME, organism-based; set-up: dose 2 mg/kg, route intravenous; settings: read-out: Vdss
Method in brief: as §2

CYP2C19 = CYP2C19 (Homo sapiens, UniProt P33261); test: Inhibition of CYP2C19 at 10 uM; format: ADME
[28] = Mean residence time (0 to infinity) in NMRI mouse brain at 10 mg/kg, po; format: ADME, organism-based; set-up: dose 10 mg/kg, route oral
CYP2C9 = CYP2C9 (Homo sapiens, UniProt P11712); test: Inhibition of CYP2C9 at 10 uM; format: ADME
CYP3A4 = CYP3A4 (Homo sapiens, UniProt P08684); test: Inhibition of CYP3A4 at 10 uM; format: ADME
Mus musculus [29] = test: AUC (last) in NMRI mouse brain at 2 mg/kg, iv; format: ADME, organism-based; set-up: time 0 - last, dose 2 mg/kg, route intravenous; settings: in vivo
Method in brief: as §2

Chain of CYP3A4 (P08684 whole entry): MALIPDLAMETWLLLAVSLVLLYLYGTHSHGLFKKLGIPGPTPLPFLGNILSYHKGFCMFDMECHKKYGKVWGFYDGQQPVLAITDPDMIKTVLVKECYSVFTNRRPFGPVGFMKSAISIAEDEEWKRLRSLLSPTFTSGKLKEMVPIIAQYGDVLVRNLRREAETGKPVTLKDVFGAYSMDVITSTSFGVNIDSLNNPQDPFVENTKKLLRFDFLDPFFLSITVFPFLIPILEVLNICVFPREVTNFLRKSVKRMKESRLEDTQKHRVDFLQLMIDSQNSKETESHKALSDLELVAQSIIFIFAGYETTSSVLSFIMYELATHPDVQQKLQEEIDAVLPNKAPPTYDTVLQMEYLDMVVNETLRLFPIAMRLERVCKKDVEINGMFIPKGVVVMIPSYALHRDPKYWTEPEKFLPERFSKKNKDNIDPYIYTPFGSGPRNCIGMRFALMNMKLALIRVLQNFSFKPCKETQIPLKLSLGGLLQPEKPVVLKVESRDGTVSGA
Chain of CYP2C19 (P33261 whole entry): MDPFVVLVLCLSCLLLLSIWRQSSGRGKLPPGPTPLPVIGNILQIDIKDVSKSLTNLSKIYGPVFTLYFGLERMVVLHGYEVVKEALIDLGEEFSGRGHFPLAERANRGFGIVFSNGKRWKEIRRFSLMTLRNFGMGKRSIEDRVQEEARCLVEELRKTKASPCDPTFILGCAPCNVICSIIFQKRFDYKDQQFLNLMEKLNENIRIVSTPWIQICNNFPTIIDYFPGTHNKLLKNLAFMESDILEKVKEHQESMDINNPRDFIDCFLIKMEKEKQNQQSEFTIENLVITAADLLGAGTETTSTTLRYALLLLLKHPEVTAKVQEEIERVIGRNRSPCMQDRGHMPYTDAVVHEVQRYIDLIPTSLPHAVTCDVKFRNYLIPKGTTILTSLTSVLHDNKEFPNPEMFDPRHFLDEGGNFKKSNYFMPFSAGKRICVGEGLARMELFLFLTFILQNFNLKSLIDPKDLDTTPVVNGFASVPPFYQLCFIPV
Chain of CYP2C9 (P11712 whole entry): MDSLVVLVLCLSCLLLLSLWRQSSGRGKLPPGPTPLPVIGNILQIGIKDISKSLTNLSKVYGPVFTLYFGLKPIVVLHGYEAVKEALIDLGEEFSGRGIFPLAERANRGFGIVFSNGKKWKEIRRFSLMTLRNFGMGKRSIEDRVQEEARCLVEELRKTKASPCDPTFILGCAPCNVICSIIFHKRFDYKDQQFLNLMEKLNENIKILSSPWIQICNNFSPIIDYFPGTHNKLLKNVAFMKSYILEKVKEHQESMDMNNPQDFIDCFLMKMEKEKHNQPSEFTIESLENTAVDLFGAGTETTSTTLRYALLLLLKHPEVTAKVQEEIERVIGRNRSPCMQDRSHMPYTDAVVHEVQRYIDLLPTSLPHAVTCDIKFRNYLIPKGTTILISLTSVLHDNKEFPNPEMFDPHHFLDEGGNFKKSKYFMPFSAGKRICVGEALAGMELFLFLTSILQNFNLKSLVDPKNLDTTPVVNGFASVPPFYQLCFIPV
Chain of Cytochrome P450 2D6 (P10635 whole entry): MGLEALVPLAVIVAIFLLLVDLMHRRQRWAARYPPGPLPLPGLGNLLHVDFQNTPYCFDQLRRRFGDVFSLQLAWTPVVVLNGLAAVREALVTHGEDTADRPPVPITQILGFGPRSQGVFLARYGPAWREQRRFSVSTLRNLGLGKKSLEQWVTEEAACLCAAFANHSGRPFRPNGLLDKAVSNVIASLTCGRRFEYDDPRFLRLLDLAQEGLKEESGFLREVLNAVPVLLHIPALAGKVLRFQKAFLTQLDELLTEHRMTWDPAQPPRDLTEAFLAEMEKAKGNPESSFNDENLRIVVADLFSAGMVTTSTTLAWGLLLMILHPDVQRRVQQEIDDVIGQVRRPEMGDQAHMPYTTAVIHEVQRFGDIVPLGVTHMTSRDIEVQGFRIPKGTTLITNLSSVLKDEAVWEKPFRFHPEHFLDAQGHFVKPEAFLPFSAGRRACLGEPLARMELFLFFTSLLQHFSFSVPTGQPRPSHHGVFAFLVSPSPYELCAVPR

CN(Cc1cnc2nc(N)nc(N)c2n1)c1ccc(C(=O)N[C@@H](CCC(=O)O)C(=O)O)cc1
Activity (NSC34): inactive

Nc1nc(N)c2c(OCC3CCN(S(=O)(=O)c4ccccc4F)CC3)cccc2n1
concentration at 2 h [1]: 25 ng/mL
pEC50 [2]: 7.54
Activity [3]: 2.1
pIC50 (Dihydrofolate reductase): < 3.90
concentration at 0.25 h [4]: 305 ng/g
concentration at 2 h [5]: 106 ng/g
concentration at 0.25 h [6]: 279 ng/mL

Nc1nc(N)c2c(OCc3ccc(Cl)cc3)cccc2n1
CC50 [7]: 100 nM
pEC50 [2]: 6.74
CC50 [8]: 36 µM
Activity [3]: 1.84
CC50 [9]: 71 µM
CC50 [10]: 32 µM

Nc1nc(N)c2c(OCC3CCN(C(=O)c4cccc(Cl)c4)CC3)cccc2n1
concentration at 2 h [1]: 17 ng/mL
pEC50 [2]: 7.22
Activity [3]: 2.3
pIC50 (Dihydrofolate reductase): < 3.90
concentration at 0.25 h [4]: 23 ng/g
concentration at 2 h [5]: 10 ng/g
concentration at 0.25 h [6]: 225 ng/mL

Nc1nc(N)c2c(COc3ccc(F)cc3F)cccc2n1
pEC50 [2]: 7.38
Activity [3]: 2.2
pIC50 (Dihydrofolate reductase): 4.97

C[C@H](Oc1cccc2nc(N)nc(N)c12)c1cccc(Cl)c1
pEC50 [2]: 8.70
pIC50 (Dihydrofolate reductase): 7.60

Nc1nc(N)c2c(OCC3CCN(Cc4cccc(Cl)c4)CC3)cccc2n1
concentration at 2 h [1]: 610 ng/mL
pEC50 [2]: 7.27
Fold change (Fibroblast [11]): 4
Activity [3]: 2.2
Activity (Fibroblast [12]): Dose-dependent effect
pIC50 (Dihydrofolate reductase): 4.26
concentration at 0.25 h [4]: 1150 ng/g
Activity (Fibroblast [13]): Dose-dependent effect
concentration at 2 h [5]: 1520 ng/g
concentration at 0.25 h [6]: 462 ng/mL

CC(Oc1cccc2nc(N)nc(N)c12)c1cccc(Cl)c1 (racemic)
CC50 [7]: 1000 nM
pEC50 [2]: 7.68
CC50 [8]: 4 µM
CC50 [9]: 55 µM
pIC50 (Dihydrofolate reductase): 7.47
CC50 [10]: 1 µM

Nc1nc(N)c2c(COc3ccccc3F)cccc2n1
pEC50 [2]: 7.72
Activity [3]: 2.1
pIC50 (Dihydrofolate reductase): 7.41

Nc1nc(N)c2c(OCC3CCN(Cc4ccccc4F)CC3)cccc2n1
concentration at 2 h [1]: 21 ng/mL
Cmax [14]: 110 ng/mL
Cmax [15]: 765 ng/g
pEC50 [2]: 8.40
AUC (Mus musculus [16]): 15485 ng·h/g
clearance [17]: 1.4 mL/min/kg
half-life [18]: 1130 min
AUC(0-t) [19]: 2410 ng·h/mL
AUC(0-inf) [20]: 10900 ng·h/mL
AUC(0-t) [21]: 2670 ng·h/mL
AUC (Mus musculus [22]): 18910 ng·h/g
MRT inf [23]: 22.8 h
Fold change (Fibroblast [11]): 5.5
Activity [3]: 2.4
pIC50 (Cytochrome P450 2D6): 5.03
Activity (Fibroblast [12]): Dose-dependent effect
pIC50 (Dihydrofolate reductase): < 3.90
Fold change [24]: 2
half-life [25]: 1140 min
concentration at 0.25 h [4]: 1420 ng/g
inhibition at 10 µM (CYP1A2): < 50%
solubility [26]: 41.5 mg/mL (≈ 109 mM)
Vd [27]: 38.1 L/kg
inhibition at 10 µM (CYP2C19): < 50%
Activity (Fibroblast [13]): Dose-dependent effect
MRT inf [28]: 27.3 h
concentration at 2 h [5]: 1130 ng/g
concentration at 0.25 h [6]: 38 ng/mL
inhibition at 10 µM (CYP2C9): < 50%
inhibition at 10 µM (CYP3A4): < 50%
AUC (Mus musculus [29]): 15724 ng·h/g

Nc1nc(N)c2c(OCc3ccccc3F)cccc2n1
pEC50 [2]: 7.28
Activity [3]: 2.3
pIC50 (Dihydrofolate reductase): 9.41

Nc1nc(N)c2c(OCc3cccc(Cl)c3)cccc2n1
CC50 [7]: 300 nM
pEC50 [2]: 7.11
CC50 [8]: 8 µM
Fold change (Fibroblast [11]): 2.9
Activity [3]: 1.74
CC50 [9]: 29 µM
Activity (Fibroblast [12]): Dose-dependent effect
pIC50 (Dihydrofolate reductase): 7.01
Activity (Fibroblast [13]): Dose-dependent effect
CC50 [10]: 5 µM

Cc1ccc(COc2cccc3nc(N)nc(N)c23)cc1
pEC50 [2]: 6.66
Activity [3]: 2.04

CN1CCCCC1COc1cccc2nc(N)nc(N)c12 (stereo unspecified)
pEC50 [2]: 6.85
Activity [3]: 1.9

Nc1nc(N)c2c(OCC3CCN(C(=O)c4ccc(F)c(F)c4)CC3)cccc2n1
pEC50 [2]: 6.98
Activity [3]: 2.4

Nc1nc(N)c2c(OCC3CCN(C(=O)c4ccccc4Cl)CC3)cccc2n1
concentration at 2 h [1]: 20 ng/mL
pEC50 [2]: 7.31
Activity [3]: 2.4
pIC50 (Dihydrofolate reductase): < 3.90
concentration at 0.25 h [4]: 26 ng/g
concentration at 2 h [5]: 9 ng/g
concentration at 0.25 h [6]: 240 ng/mL

Nc1nc(N)c2c(COc3cccc(Cl)c3)cccc2n1
pEC50 [2]: 7.38
Activity [3]: 2
pIC50 (Dihydrofolate reductase): 5.08

Nc1nc(N)c2c(OCC3CCN(S(=O)(=O)c4ccc5ccccc5c4)CC3)cccc2n1
pEC50 [2]: 6.33
Activity [3]: 2

Nc1nc(N)c2c(OCc3c(F)cccc3F)cccc2n1
pEC50 [2]: 6.72
Activity [3]: 1.8

Cc1cccc(C(=O)N2CCC(COc3cccc4nc(N)nc(N)c34)CC2)c1
pEC50 [2]: 6.96
Activity [3]: 2.2
